Source: paper PMC6247064 (Cancer Science, 2018)

Test system: Japanese patients with advanced solid tumors
Experiment: Phase 1 study: safety, tolerability, DLT and treatment-emergent adverse events
Format: in vivo, human
Summary of the method: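 Open-label single-arm dose levels of 80 or 105 mg/m2 IV were given on day 1 of 14-day cycles, with at most 6 patients per level. Adverse events were graded by CTCAE v4.03. DLTs were related events in cycle 1 meeting predefined hematologic or nonhematologic criteria. Tolerability required a cycle 1 DLT rate <33%. Primary G-CSF prophylaxis was barred during DLT evaluation; G-CSF was allowed for treatment-emergent neutropenia and as secondary prophylaxis.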

COc1cccc(OCCCN)c1-c1cc(Nc2cnc(C#N)cn2)n[nH]1 [Prexasertib]
TEAE related to study treatment: Lung infection (105 mg/m^2 N = 6, Grade 3 + 4): 0 n (%) | TEAE related to study treatment: Lymphocytopenia (105 mg/m^2 N = 6, Grade 3 + 4): 0 n (%) | TEAE related to study treatment: Nausea (105 mg/m^2 N = 6, Grade 3 + 4): 0 n (%) | TEAE related to study treatment: Neutropenia (105 mg/m^2 N = 6, Grade 3 + 4): 6 (100) n (%) | TEAE related to study treatment: Pyrexia (105 mg/m^2 N = 6, Grade 3 + 4): 0 n (%) | TEAE related to study treatment: Rash (105 mg/m^2 N = 6, Grade 3 + 4): 0 n (%) | TEAE related to study treatment: Rash maculopapular (105 mg/m^2 N = 6, Grade 3 + 4): 0 n (%) | TEAE related to study treatment: SVE (supraventricular extrasystoles) (105 mg/m^2 N = 6, Grade 3 + 4): 0 n (%) | TEAE related to study treatment: Stomatitis (105 mg/m^2 N = 6, Grade 3 + 4): 0 n (%) | TEAE related to study treatment: Thrombocytopenia (105 mg/m^2 N = 6, Grade 3 + 4): 1 (16.7) n (%) | TEAE related to study treatment: Anemia (105 mg/m^2 N = 6, Grade 4): 0 n (%) | TEAE related to study treatment: Any (105 mg/m^2 N = 6, Grade 4): 3 (50.0) n (%) | TEAE related to study treatment: Atrial fibrillation (105 mg/m^2 N = 6, Grade 4): 0 n (%) | TEAE related to study treatment: Constipation (105 mg/m^2 N = 6, Grade 4): 0 n (%) | TEAE related to study treatment: ECG QT prolonged (105 mg/m^2 N = 6, Grade 4): 0 n (%) | TEAE related to study treatment: Fatigue (105 mg/m^2 N = 6, Grade 4): 0 n (%) | TEAE related to study treatment: Febrile neutropenia (105 mg/m^2 N = 6, Grade 4): 0 n (%) | TEAE related to study treatment: Headache (105 mg/m^2 N = 6, Grade 4): 0 n (%) | TEAE related to study treatment: Hypocalcemia (105 mg/m^2 N = 6, Grade 4): 0 n (%) | TEAE related to study treatment: Leukopenia (105 mg/m^2 N = 6, Grade 4): 1 (16.7) n (%) | TEAE related to study treatment: Lung infection (105 mg/m^2 N = 6, Grade 4): 0 n (%) | TEAE related to study treatment: Lymphocytopenia (105 mg/m^2 N = 6, Grade 4): 0 n (%) | TEAE related to study treatment: Nausea (105 mg/m^2 N = 6, Grade 4): 0 n (%) | TEAE related to study treatment: Neutropenia (105 mg/m^2 N = 6, Grade 4): 3 (50.0) n (%) | TEAE related to study treatment: Pyrexia (105 mg/m^2 N = 6, Grade 4): 0 n (%) | TEAE related to study treatment: Rash (105 mg/m^2 N = 6, Grade 4): 0 n (%) | TEAE related to study treatment: Rash maculopapular (105 mg/m^2 N = 6, Grade 4): 0 n (%) | TEAE related to study treatment: SVE (supraventricular extrasystoles) (105 mg/m^2 N = 6, Grade 4): 0 n (%) | TEAE related to study treatment: Stomatitis (105 mg/m^2 N = 6, Grade 4): 0 n (%) | TEAE related to study treatment: Thrombocytopenia (105 mg/m^2 N = 6, Grade 4): 0 n (%) | Patients with at least 1 AE that led to a dose adjustment (105 mg/m^2 group): 3 patients | Patients with at least 1 AE that led to a dose delay (105 mg/m^2 group): 3 patients | Patients with at least 1 AE that led to dose reduction (105 mg/m^2 group (105 to 80 mg/m^2)): 1 patient | TEAE related to study treatment: Anemia (Total N = 12, Any grade): 3 (25.0) n (%) | TEAE related to study treatment: Any (Total N = 12, Any grade): 12 (100) n (%) | TEAE related to study treatment: Atrial fibrillation (Total N = 12, Any grade): 1 (8.3) n (%) | TEAE related to study treatment: Constipation (Total N = 12, Any grade): 3 (25.0) n (%) | TEAE related to study treatment: ECG QT prolonged (Total N = 12, Any grade): 2 (16.7) n (%) | TEAE related to study treatment: Fatigue (Total N = 12, Any grade): 2 (16.7) n (%) | TEAE related to study treatment: Febrile neutropenia (Total N = 12, Any grade): 2 (16.7) n (%) | TEAE related to study treatment: Headache (Total N = 12, Any grade): 1 (8.3) n (%) | TEAE related to study treatment: Hypocalcemia (Total N = 12, Any grade): 1 (8.3) n (%) | TEAE related to study treatment: Leukopenia (Total N = 12, Any grade): 12 (100) n (%) | TEAE related to study treatment: Lung infection (Total N = 12, Any grade): 1 (8.3) n (%) | TEAE related to study treatment: Lymphocytopenia (Total N = 12, Any grade): 2 (16.7) n (%) | TEAE related to study treatment: Nausea (Total N = 12, Any grade): 2 (16.7) n (%) | TEAE related to study treatment: Neutropenia (Total N = 12, Any grade): 11 (91.7) n (%) | TEAE related to study treatment: Pyrexia (Total N = 12, Any grade): 2 (16.7) n (%) | TEAE related to study treatment: Rash (Total N = 12, Any grade): 1 (8.3) n (%) | TEAE related to study treatment: Rash maculopapular (Total N = 12, Any grade): 2 (16.7) n (%) | TEAE related to study treatment: SVE (supraventricular extrasystoles) (Total N = 12, Any grade): 1 (8.3) n (%) | TEAE related to study treatment: Stomatitis (Total N = 12, Any grade): 1 (8.3) n (%) | TEAE related to study treatment: Thrombocytopenia (Total N = 12, Any grade): 8 (66.7) n (%) | TEAE related to study treatment: Anemia (Total N = 12, Grade 3): 1 (8.3) n (%) | TEAE related to study treatment: Any (Total N = 12, Grade 3): 5 (41.7) n (%) | TEAE related to study treatment: Atrial fibrillation (Total N = 12, Grade 3): 0 n (%) | TEAE related to study treatment: Constipation (Total N = 12, Grade 3): 0 n (%) | TEAE related to study treatment: ECG QT prolonged (Total N = 12, Grade 3): 0 n (%) | TEAE related to study treatment: Fatigue (Total N = 12, Grade 3): 0 n (%) | TEAE related to study treatment: Febrile neutropenia (Total N = 12, Grade 3): 1 (8.3) n (%) | TEAE related to study treatment: Headache (Total N = 12, Grade 3): 0 n (%) | TEAE related to study treatment: Hypocalcemia (Total N = 12, Grade 3): 0 n (%) | TEAE related to study treatment: Leukopenia (Total N = 12, Grade 3): 5 (41.7) n (%) | TEAE related to study treatment: Lung infection (Total N = 12, Grade 3): 0 n (%) | TEAE related to study treatment: Lymphocytopenia (Total N = 12, Grade 3): 1 (8.3) n (%) | TEAE related to study treatment: Nausea (Total N = 12, Grade 3): 0 n (%) | TEAE related to study treatment: Neutropenia (Total N = 12, Grade 3): 4 (33.3) n (%) | TEAE related to study treatment: Pyrexia (Total N = 12, Grade 3): 0 n (%) | TEAE related to study treatment: Rash (Total N = 12, Grade 3): 0 n (%) | TEAE related to study treatment: Rash maculopapular (Total N = 12, Grade 3): 0 n (%) | TEAE related to study treatment: SVE (supraventricular extrasystoles) (Total N = 12, Grade 3): 0 n (%) | TEAE related to study treatment: Stomatitis (Total N = 12, Grade 3): 0 n (%) | TEAE related to study treatment: Thrombocytopenia (Total N = 12, Grade 3): 3 (25.0) n (%) | TEAE related to study treatment: Anemia (Total N = 12, Grade 3 + 4): 2 (16.7) n (%) | TEAE related to study treatment: Any (Total N = 12, Grade 3 + 4): 12 (100) n (%) | TEAE related to study treatment: Atrial fibrillation (Total N = 12, Grade 3 + 4): 0 n (%) | TEAE related to study treatment: Constipation (Total N = 12, Grade 3 + 4): 0 n (%) | TEAE related to study treatment: ECG QT prolonged (Total N = 12, Grade 3 + 4): 0 n (%) | TEAE related to study treatment: Fatigue (Total N = 12, Grade 3 + 4): 0 n (%) | TEAE related to study treatment: Febrile neutropenia (Total N = 12, Grade 3 + 4): 2 (16.7) n (%) | TEAE related to study treatment: Headache (Total N = 12, Grade 3 + 4): 0 n (%) | TEAE related to study treatment: Hypocalcemia (Total N = 12, Grade 3 + 4): 0 n (%) | TEAE related to study treatment: Leukopenia (Total N = 12, Grade 3 + 4): 9 (75.0) n (%) | TEAE related to study treatment: Lung infection (Total N = 12, Grade 3 + 4): 0 n (%) | TEAE related to study treatment: Lymphocytopenia (Total N = 12, Grade 3 + 4): 1 (8.3) n (%) | TEAE related to study treatment: Nausea (Total N = 12, Grade 3 + 4): 0 n (%) | TEAE related to study treatment: Neutropenia (Total N = 12, Grade 3 + 4): 10 (83.3) n (%) | TEAE related to study treatment: Pyrexia (Total N = 12, Grade 3 + 4): 0 n (%) | TEAE related to study treatment: Rash (Total N = 12, Grade 3 + 4): 0 n (%) | TEAE related to study treatment: Rash maculopapular (Total N = 12, Grade 3 + 4): 0 n (%) | TEAE related to study treatment: SVE (supraventricular extrasystoles) (Total N = 12, Grade 3 + 4): 0 n (%) | TEAE related to study treatment: Stomatitis (Total N = 12, Grade 3 + 4): 0 n (%) | TEAE related to study treatment: Thrombocytopenia (Total N = 12, Grade 3 + 4): 4 (33.3) n (%) | TEAE related to study treatment: Anemia (Total N = 12, Grade 4): 1 (8.3) n (%) | TEAE related to study treatment: Any (Total N = 12, Grade 4): 7 (58.3) n (%) | TEAE related to study treatment: Atrial fibrillation (Total N = 12, Grade 4): 0 n (%) | TEAE related to study treatment: Constipation (Total N = 12, Grade 4): 0 n (%) | TEAE related to study treatment: ECG QT prolonged (Total N = 12, Grade 4): 0 n (%) | TEAE related to study treatment: Fatigue (Total N = 12, Grade 4): 0 n (%) | TEAE related to study treatment: Febrile neutropenia (Total N = 12, Grade 4): 1 (8.3) n (%) | TEAE related to study treatment: Headache (Total N = 12, Grade 4): 0 n (%) | TEAE related to study treatment: Hypocalcemia (Total N = 12, Grade 4): 0 n (%) | TEAE related to study treatment: Leukopenia (Total N = 12, Grade 4): 4 (33.3) n (%) | TEAE related to study treatment: Lung infection (Total N = 12, Grade 4): 0 n (%) | TEAE related to study treatment: Lymphocytopenia (Total N = 12, Grade 4): 0 n (%) | TEAE related to study treatment: Nausea (Total N = 12, Grade 4): 0 n (%) | TEAE related to study treatment: Neutropenia (Total N = 12, Grade 4): 6 (50.0) n (%) | TEAE related to study treatment: Pyrexia (Total N = 12, Grade 4): 0 n (%) | TEAE related to study treatment: Rash (Total N = 12, Grade 4): 0 n (%) | TEAE related to study treatment: Rash maculopapular (Total N = 12, Grade 4): 0 n (%) | TEAE related to study treatment: SVE (supraventricular extrasystoles) (Total N = 12, Grade 4): 0 n (%) | TEAE related to study treatment: Stomatitis (Total N = 12, Grade 4): 0 n (%) | TEAE related to study treatment: Thrombocytopenia (Total N = 12, Grade 4): 1 (8.3) n (%) | Frequently-reported TEAE: leukopenia (all 12 patients): 100% | Frequently-reported TEAE: neutropenia (all 12 patients): 91.7% | Frequently-reported TEAE: thrombocytopenia (all 12 patients): 66.7% | Nonhematologic grade 3 or 4 treatment-related TEAE (all 12 patients): no reported nonhematologic grade 3 or 4 treatment‐related TEAE | Treatment-related grade 4 TEAE: anemia (all 12 patients (1 instance)): 8.3% | Treatment-related grade 4 TEAE: febrile neutropenia (all 12 patients (1 instance)): 8.3% | Treatment-related grade 4 TEAE: thrombocytopenia (all 12 patients (1 instance)): 8.3% | Treatment-related grade 4 TEAE: leukopenia (all 12 patients (4 patients)): 33.3% | Treatment-related grade 4 TEAE: neutropenia (all 12 patients (6 patients)): 50.0% | AE that led to treatment interruption (all patients): No patients experienced AE that led to treatment interruption | Clinically significant cardiac toxicities or AE related to QT prolongation (all patients): No clinically significant cardiac toxicities or AE related to QT prolongation were observed | Discontinuation of the study due to an AE (all patients): no patients discontinued the study due to an AE | Patient deaths during the study (all patients): No patient deaths were reported | Patients with at least 1 AE that led to a dose adjustment (all patients (8 patients)): 66.7% | Patients with at least 1 AE that led to dose reduction (all patients (Five patients)): 41.7% | Patients with at least 1 AE that led to a dose delay (all patients (Six patients)): 50.0% | Dose reduction due to febrile neutropenia (all patients, 1 patient in each group): 16.7% | Dose delay due to neutropenia (all patients, 2 patients in each group): 33.3% | Neutrophil count nadir in patients with grade 4 drug-related neutropenia (day of cycle): ~8 days | Duration of grade 4 neutrophil decreases (in most cases, transient): < 5 days | Tolerability (DLT frequency in cycle 1 <33%) (recommended dose of 105 mg/m^2, Japanese patients): confirmed
